{"source": "ChEMBL document CHEMBL1124180", "about": "“Asymmetric synthesis and properties of the enantiomers of the antibacterial agent 7-(3-aminopyrrolidin-1-yl)-1-(2,4-difluorophenyl)-1,4-dihydro-6- fluoro-4-oxo-1,8-naphthyridine-3-carboxylic acid hydrochloride” (J Med Chem, 1988)", "key": {"[1]": {"system": "Fusobacterium nucleatum", "test": "In vitro activity against Fusobacterium nucleatum (ATCC 25586)", "type": "functional", "outline": "(§1)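 MIC determined under anaerobic conditions on Wilkins-Chalgren agar.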"}, "[2]": {"system": "Clostridium perfringens", "test": "In vitro activity against Clostridium perfringens (104AT13124)", "type": "functional", "outline": "(§2)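 MIC for anaerobic bacteria, measured on Wilkins-Chalgren agar.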"}, "[3]": {"system": "Parvimonas micra", "test": "In vitro activity against Peptostreptococcus micros (ATCC 33270)", "type": "functional", "outline": "as §1"}, "[4]": {"test": "Solubility in aqueous media urine, pH 5.7", "type": "physicochemical", "settings": "read-out: S"}, "[5]": {"system": "Escherichia coli", "test": "In vitro activity against Escherichia coli (DC-2)", "type": "functional", "outline": "(§3)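 MIC for aerobic bacteria, measured on brain-heart infusion agar.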"}, "[6]": {"system": "Bacteroides thetaiotaomicron", "test": "In vitro activity against Bacteroides thetaiotaomicron (ATCC 29742)", "type": "functional", "outline": "as §1"}, "[7]": {"system": "Streptococcus pyogenes", "test": "In vitro activity against Streptococcus pyogenes (2548 INDUC).", "type": "functional", "outline": "(§4)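 MIC determined by agar dilution on brain-heart infusion agar under aerobic conditions.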"}, "[8]": {"system": "Finegoldia magna", "test": "In vitro activity against Peptococcus magnus (ATCC 29328)", "type": "functional", "outline": "as §1"}, "[9]": {"system": "Mus musculus", "test": "In vivo activity against Staphylococcus aureus NCTC 10649, administered sc ( each compound tested at 3 doses with 10 animals)", "type": "functional", "outline": "(§5)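 Mice were challenged intraperitoneally with the organism. The compound was given subcutaneously as a total dose split into equal portions at 1 and 5 h post-infection. Three doses were used, with 10 animals per dose.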"}, "[10]": {"system": "Mus musculus", "test": "In vivo activity against Escherichia coli Juhl(100X LD50), when administered sc(each compound tested at 3 doses with 10 animals)", "type": "functional", "outline": "as §5"}, "[11]": {"system": "Staphylococcus aureus", "test": "In vitro activity against Staphylococcus aureus(CMX 686B)", "type": "functional", "outline": "as §4"}, "[12]": {"test": "Solubility in aqueous media 0.15 N phosphate, pH 5.6", "type": "physicochemical", "settings": "read-out: S"}, "[13]": {"system": "Cutibacterium acnes", "test": "In vitro activity against Propionibacterium acnes (132)", "type": "functional", "outline": "as §1"}, "[14]": {"system": "Mus musculus", "test": "In vivo activity against Staphylococcus aureus NCTC 10649, administered po( each compound tested at 3 doses with 10 animals)", "type": "functional", "outline": "(§6)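 Mice were challenged intraperitoneally with the organism. The compound was given orally as a total dose split into equal portions at 1 and 5 h post-infection. Three doses were used, with 10 animals per dose.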"}, "[15]": {"system": "Pseudomonas aeruginosa", "test": "In vitro activity against Pseudomonas aeruginosa (A5007).", "type": "functional", "outline": "as §4"}, "[16]": {"system": "Bacteroides fragilis", "test": "In vitro activity against Bacteroides fragilis (UC-2)", "type": "functional", "outline": "as §1"}, "[17]": {"system": "Staphylococcus aureus", "test": "In vitro activity against Staphylococcus aureus (A5177)", "type": "functional", "outline": "as §4"}, "[18]": {"system": "Clostridioides difficile", "test": "In vitro activity against Clostridium difficile (ATCC 17857)", "type": "functional"}, "[19]": {"system": "Staphylococcus aureus", "test": "In vitro activity against Staphylococcus aureus(45)", "type": "functional", "outline": "as §4"}, "[20]": {"test": "Solubility in aqueous media Ringer''s buffer, pH 7.4", "type": "physicochemical"}, "[21]": {"system": "Escherichia coli", "test": "In vitro activity against Escherichia coli Juhl", "type": "functional", "outline": "as §3"}, "[22]": {"system": "Hoylesella loescheii", "test": "In vitro activity against Bacteroides loescheii (ATCC 15930).", "type": "functional", "outline": "as §1"}, "[23]": {"system": "Pseudomonas aeruginosa", "test": "In vitro activity against Pseudomonas aeruginosa (K799/WT).", "type": "functional", "outline": "as §4"}, "[24]": {"system": "Streptococcus equinus", "test": "In vitro activity against Streptococcus bovis (A5169).", "type": "functional", "outline": "as §4"}, "[25]": {"system": "Clostridioides difficile", "test": "In vitro activity against Clostridium difficile (ATCC 9689)", "type": "functional"}, "[26]": {"system": "Escherichia coli", "test": "In vitro activity against Escherichia coli (KNK437)", "type": "functional", "outline": "as §3"}, "[27]": {"system": "Bacteroides thetaiotaomicron", "test": "In vitro activity against Bacteroides thetaiotaomicron (106)", "type": "functional", "outline": "as §1"}, "[28]": {"system": "Streptococcus pyogenes", "test": "In vitro activity against Streptococcus pyogenes(930 CONST).", "type": "functional", "outline": "as §4"}, "[29]": {"test": "Solubility in aqueous media urine, pH 7.0", "type": "physicochemical", "settings": "read-out: S"}, "[30]": {"system": "Burkholderia cepacia", "test": "In vitro activity against Pseudomonas cepacia (296I)", "type": "functional", "outline": "as §4"}, "[31]": {"system": "Clostridium perfringens", "test": "In vitro activity against Clostridium perfringens (SFBC 2026)", "type": "functional", "outline": "as §2"}, "[32]": {"system": "Peptostreptococcus sp.", "test": "In vitro activity against Peptostreptococcus sp.(TB-11)", "type": "functional, peptostreptococcus s", "outline": "as §2"}, "[33]": {"system": "Mus musculus", "test": "In vivo activity against Pseudomonas aeruginosa A5007 (100X LD50), administered po( each compound tested at 3 doses with 10 animals)", "type": "functional", "outline": "as §6"}, "[34]": {"system": "Prevotella disiens", "test": "In vitro activity against Bacteroides disiens (ATCC 29426)", "type": "functional", "outline": "as §1"}, "[35]": {"system": "Peptostreptococcus anaerobius", "test": "In vitro activity against Peptostreptococcus anaerobius (ATCC 27337)", "type": "functional", "outline": "as §1"}, "[36]": {"system": "Staphylococcus aureus", "test": "In vitro activity against Staphylococcus aureus(CMX 553)", "type": "functional", "outline": "as §4"}, "[37]": {"system": "Mus musculus", "test": "In vivo activity against Escherichia coli Juhl(100X LD50), when administered po(each compound tested at 3 doses with 10 animals)", "type": "functional", "outline": "as §6"}, "[38]": {"system": "Bacteroides fragilis", "test": "In vitro activity against Bacteroides fragilis (SFM2929-1)", "type": "functional", "outline": "as §1"}}}
{"compound": "Cl.N[C@H]1CCN(c2nc3c(cc2F)c(=O)c(C(=O)O)cn3-c2ccc(F)cc2F)C1", "values": [{"measurement": "MIC", "setting": "[1]", "value": 0.25, "unit": "µg/mL"}, {"measurement": "MIC", "setting": "[2]", "value": 0.12, "unit": "µg/mL"}, {"measurement": "MIC", "setting": "[3]", "value": 0.06, "unit": "µg/mL"}, {"measurement": "solubility", "setting": "[4]", "value": 27.5, "unit": "µg/mL"}, {"measurement": "MIC", "setting": "[5]", "value": 0.2, "unit": "µg/mL"}, {"measurement": "MIC", "setting": "[6]", "value": 0.5, "unit": "µg/mL"}, {"measurement": "MIC", "setting": "[7]", "value": 0.1, "unit": "µg/mL"}, {"measurement": "MIC", "setting": "[8]", "value": 0.06, "unit": "µg/mL"}, {"measurement": "ED50", "setting": "[9]", "value": 0.4, "unit": "mg/kg"}, {"measurement": "ED50", "setting": "[10]", "value": 0.2, "unit": "mg/kg"}, {"measurement": "MIC", "setting": "[11]", "value": 0.05, "unit": "µg/mL"}, {"measurement": "solubility", "setting": "[12]", "value": 4.3, "unit": "µg/mL"}, {"measurement": "MIC", "setting": "[13]", "value": 2, "unit": "µg/mL"}, {"measurement": "ED50", "setting": "[14]", "value": 0.8, "unit": "mg/kg"}, {"measurement": "MIC", "setting": "[15]", "value": 0.1, "unit": "µg/mL"}, {"measurement": "MIC", "setting": "[16]", "value": 0.25, "unit": "µg/mL"}, {"measurement": "MIC", "setting": "[17]", "value": 0.05, "unit": "µg/mL"}, {"measurement": "MIC", "setting": "[18]", "value": 1, "unit": "µg/mL"}, {"measurement": "MIC", "setting": "[19]", "value": 0.1, "unit": "µg/mL"}, {"measurement": "solubility", "setting": "[20]", "value": 13, "unit": "µg/mL"}, {"measurement": "MIC", "setting": "[21]", "value": 0.02, "unit": "µg/mL"}, {"measurement": "MIC", "setting": "[22]", "value": 1, "unit": "µg/mL"}, {"measurement": "MIC", "setting": "[23]", "value": 0.1, "unit": "µg/mL"}, {"measurement": "MIC", "setting": "[24]", "value": 0.2, "unit": "µg/mL"}, {"measurement": "MIC", "setting": "[25]", "value": 1, "unit": "µg/mL"}, {"measurement": "MIC", "setting": "[26]", "value": 0.1, "unit": "µg/mL"}, {"measurement": "MIC", "setting": "[27]", "value": 0.5, "unit": "µg/mL"}, {"measurement": "MIC", "setting": "[28]", "value": 0.1, "unit": "µg/mL"}, {"measurement": "solubility", "setting": "[29]", "value": 17.1, "unit": "µg/mL"}, {"measurement": "MIC", "setting": "[30]", "value": 3.1, "unit": "µg/mL"}, {"measurement": "MIC", "setting": "[31]", "value": 0.12, "unit": "µg/mL"}, {"measurement": "MIC", "setting": "[32]", "value": 0.25, "unit": "µg/mL"}, {"measurement": "ED50", "setting": "[33]", "value": 11.5, "unit": "mg/kg"}, {"measurement": "MIC", "setting": "[34]", "value": 1, "unit": "µg/mL"}, {"measurement": "MIC", "setting": "[35]", "value": 0.12, "unit": "µg/mL"}, {"measurement": "MIC", "setting": "[36]", "value": 0.05, "unit": "µg/mL"}, {"measurement": "ED50", "setting": "[37]", "value": 0.8, "unit": "mg/kg"}, {"measurement": "MIC", "setting": "[38]", "value": 0.25, "unit": "µg/mL"}]}
